Assay results taken from ChEMBL document CHEMBL4382218, “Design, synthesis and antifungal evaluation of borrelidin derivatives” (Bioorg Med Chem, 2018).
Converted amounts (≈) assume the structure as drawn. The source made the active and inactive calls. No cut-off for these calls is given here.

Key:
[1] = test system: Aspergillus fumigatus; experiment: Antifungal activity against Aspergillus fumigatus CCTCC AF 93048 after 48 hrs by micro broth dilution method; type: functional; conditions: CCTCC AF 93048, 48 h
Procedure, shortened: (§1)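 Broth microdilution in RPMI-1640 (NaHCO3, MOPS, pH 7.0). Compounds are dissolved in DMSO and serially diluted 2-fold to eight concentrations, with stocks of […]. Fungal inocula are 2 × 10³ cfu/mL. Plates are incubated 48 h at 28 °C. The MIC is the lowest concentration with no turbidity, and the highest concentration tested is 100 μg/mL.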

[2] = test system: Candida albicans; experiment: Antifungal activity against Candida albicans ATCC MYA-2876 after 48 hrs by micro broth dilution method; type: functional; conditions: ATCC MYA-2876, 48 h; procedure, shortened: as §1
[3] = test system: Candida parapsilosis; experiment: Antifungal activity against Candida parapsilosis ATCC 22019 after 48 hrs by micro broth dilution method; type: functional; conditions: Lodderomyces parapsilosis, ATCC 22019, 48 h; procedure, shortened: as §1
[4] = Selectivity index, ratio of IC50 for HEK293T cells to MIC for Aspergillus fumigatus CCTCC AF 93048; type: toxicity; conditions: human, read-out: Selectivity Index
[5] = test system: Aspergillus fumigatus; experiment: Antifungal activity against Aspergillus fumigatus CCTCC AF 93048 at 100 ug/ml after 48 hrs by micro broth dilution method; type: functional, organism-based; procedure, shortened: as §1
[6] = test system: HEK-293T; experiment: Cytotoxicity against HEK293T cells assessed as growth inhibition after 48 hrs by MTT assay; type: cell-based; conditions: Homo sapiens
Procedure, shortened: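 293T cells are grown in DMEM with 10% FBS, L-glutamine and penicillin/streptomycin at 37 °C in 5% CO₂. Cells are seeded at 7 × 10³ per well and exposed to six concentrations (0.33-100.0 μM) for 48 h. MTT is then added for 4 h, formazan is dissolved in DMSO and read at 570 nm. IC50 comes from non-linear regression, n = 3 independent experiments.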

[7] = Selectivity index, ratio of IC50 for HEK293T cells to MIC for Candida albicans ATCC MYA-2876; type: toxicity; conditions: human, read-out: Selectivity Index
[8] = Selectivity index, ratio of IC50 for HEK293T cells to MIC for Candida parapsilosis ATCC 22019; type: toxicity; conditions: human, read-out: Selectivity Index
[9] = test system: Candida albicans; experiment: Antifungal activity against Candida albicans ATCC MYA-2876 at 100 ug/ml after 48 hrs by micro broth dilution method; type: functional, organism-based; procedure, shortened: as §1
[10] = test system: Candida parapsilosis; experiment: Antifungal activity against Candida parapsilosis ATCC 22019 at 100 ug/ml after 48 hrs by micro broth dilution method; type: functional, organism-based; procedure, shortened: as §1

| Compound | MIC [1] [µg/mL] | MIC [2] [µg/mL] | MIC [3] [µg/mL] | selectivity ratio [4] | Activity [5] | IC50 [6] [µg/mL] | selectivity ratio [7] | selectivity ratio [8] | Activity [9] | Activity [10] |
| --- | --- | --- | --- | --- | --- | --- | --- | --- | --- | --- |
| C[C@@H]1[C@H](O)[C@@H](C)/C=C/C=C/C=C/C=C/C=C/C=C/C=C/[C@H](O[C@@H]2O[C@H](C)[C@@H](O)[C@H](N)[C@@H]2O)C[C@@H]2O[C@](O)(C[C@@H](O)C[C@@H](O)[C@H](O)CC[C@@H](O)C[C@@H](O)CC(=O)O[C@H]1C)C[C@H](O)[C@H]2C(=O)O [AMPHOTERICIN B] | 2 (≈ 2.16 µM) | 2 (≈ 2.16 µM) | 1 (≈ 1.08 µM) |  |  |  |  |  |  |  |
| C[C@@H]1C[C@H](C)C[C@H](C)[C@@H](O)CC(=O)O[C@H]([C@@H]2CCC[C@H]2C(=O)OCCN(C)C)C/C=C/C=C(/C#N)[C@H](O)[C@@H](C)C1 |  | 100 (≈ 178 µM) | 100 (≈ 178 µM) | < 0.39 | inactive | 39.2 (≈ 70 µM) | 0.39 | 0.39 |  |  |
| C[C@@H]1C[C@H](C)C[C@H](C)[C@@H](O)CC(=O)O[C@H]([C@@H]2CCC[C@H]2C(=O)OCCN2CCN(CC3CC3)CC2)C/C=C/C=C(/C#N)[C@H](O)[C@@H](C)C1 | 50 (≈ 76.2 µM) |  |  | 0.34 |  | 17 (≈ 26 µM) | < 0.17 | < 0.17 | inactive | inactive |
| C=CCN1CCN(CCOC(=O)[C@@H]2CCC[C@H]2[C@@H]2C/C=C/C=C(/C#N)[C@H](O)[C@@H](C)C[C@H](C)C[C@H](C)C[C@H](C)[C@@H](O)CC(=O)O2)CC1 | 12.5 (≈ 19.5 µM) |  |  | 1.76 |  | 22 (≈ 34.3 µM) | < 0.22 | < 0.22 | inactive | inactive |
| C[C@@H]1C[C@H](C)C[C@H](C)[C@@H](O)CC(=O)O[C@H]([C@@H]2CCC[C@H]2C(=O)OCCN2CCOCC2)C/C=C/C=C(/C#N)[C@H](O)[C@@H](C)C1 |  | 100 (≈ 166 µM) | 100 (≈ 166 µM) | < 0.28 | inactive | 28 (≈ 46.5 µM) | 0.28 | 0.28 |  |  |
| C[C@@H]1C[C@H](C)C[C@H](C)[C@@H](O)CC(=O)O[C@H]([C@@H]2CCC[C@H]2C(=O)OCCn2ccnc2)C/C=C/C=C(/C#N)[C@H](O)[C@@H](C)C1 | 25 (≈ 42.8 µM) |  |  | 0.72 |  | 18.1 (≈ 31 µM) | < 0.18 | < 0.18 |  |  |
| C[C@@H]1C[C@H](C)C[C@H](C)[C@@H](O)CC(=O)O[C@H]([C@@H]2CCC[C@H]2C(=O)O)C/C=C/C=C(/C#N)[C@H](O)[C@@H](C)C1 [BORRELIDIN] |  |  | 50 (≈ 102 µM) | < 0.14 | inactive | 14 (≈ 28.5 µM) | < 0.14 | 0.28 | inactive |  |
| C[C@@H]1C[C@H](C)C[C@H](C)[C@@H](O)CC(=O)O[C@H]([C@@H]2CCC[C@H]2C(=O)OCCN2CCN(CC3CCCCC3)CC2)C/C=C/C=C(/C#N)[C@H](O)[C@@H](C)C1 | 25 (≈ 35.8 µM) |  |  | 0.92 |  | 23 (≈ 33 µM) | < 0.23 | < 0.23 | inactive | inactive |
| C[C@@H]1C[C@H](C)C[C@H](C)[C@@H](O)CC(=O)O[C@H]([C@@H]2CCC[C@H]2C(=O)OCCN2CCN(CCC3OCCO3)CC2)C/C=C/C=C(/C#N)[C@H](O)[C@@H](C)C1 | 12.5 (≈ 17.8 µM) |  |  | > 5.61 |  | > 70.1 | < 0.7 | < 0.7 | inactive | inactive |
| COC(=O)[C@@H](CC(C)C)NC(=O)[C@@H]1CCC[C@H]1[C@@H]1C/C=C/C=C(/C#N)[C@H](O)[C@@H](C)C[C@H](C)C[C@H](C)C[C@H](C)[C@@H](O)CC(=O)O1 |  |  |  |  | inactive |  |  |  | inactive | inactive |
| COC(=O)[C@@H](Cc1c[nH]c2ccccc12)NC(=O)[C@@H]1CCC[C@H]1[C@@H]1C/C=C/C=C(/C#N)[C@H](O)[C@@H](C)C[C@H](C)C[C@H](C)C[C@H](C)[C@@H](O)CC(=O)O1 |  |  |  |  | inactive |  |  |  | inactive | inactive |
